Measurements from ChEMBL document CHEMBL2062387, “Blockade of STAT3 activation by sorafenib derivatives through enhancing SHP-1 phosphatase activity” (Eur J Med Chem, 2012).
pIC50: −log10 of the molar value. Calls of active or inactive are those of the source. No cut-off for these calls is given here.

How the values were obtained:
[1] = Growth inhibition of human PLC5 cells after 24 hrs by MTT assay; type: functional, cell-based; conditions: PLC5, 24 h
In short: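 PLC5 cells were grown in DMEM with 10% FBS, penicillin, streptomycin and amphotericin B at 37 °C in 5% CO2. Cells were seeded in 96-well plates for 24 h, then exposed to agents in DMSO (0.1% final) in DMEM for 24 h; range 0.1–15 µM. MTT at 0.5 mg/mL was added for 2 h and absorbance read at 570 nm. Six replicates; IC50 derived.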

[2] = target: Tyrosine-protein phosphatase non-receptor type 6 (Homo sapiens) (UniProt P29350); assay: Induction of SHP1 activation in IL-6-stimulated human PLC5 cells assessed as reduction of p-STAT3 at 10 uM after 24 hrs by ELISA; type: cell-based
Chain of Tyrosine-protein phosphatase non-receptor type 6 (Homo sapiens) (P29350 whole entry): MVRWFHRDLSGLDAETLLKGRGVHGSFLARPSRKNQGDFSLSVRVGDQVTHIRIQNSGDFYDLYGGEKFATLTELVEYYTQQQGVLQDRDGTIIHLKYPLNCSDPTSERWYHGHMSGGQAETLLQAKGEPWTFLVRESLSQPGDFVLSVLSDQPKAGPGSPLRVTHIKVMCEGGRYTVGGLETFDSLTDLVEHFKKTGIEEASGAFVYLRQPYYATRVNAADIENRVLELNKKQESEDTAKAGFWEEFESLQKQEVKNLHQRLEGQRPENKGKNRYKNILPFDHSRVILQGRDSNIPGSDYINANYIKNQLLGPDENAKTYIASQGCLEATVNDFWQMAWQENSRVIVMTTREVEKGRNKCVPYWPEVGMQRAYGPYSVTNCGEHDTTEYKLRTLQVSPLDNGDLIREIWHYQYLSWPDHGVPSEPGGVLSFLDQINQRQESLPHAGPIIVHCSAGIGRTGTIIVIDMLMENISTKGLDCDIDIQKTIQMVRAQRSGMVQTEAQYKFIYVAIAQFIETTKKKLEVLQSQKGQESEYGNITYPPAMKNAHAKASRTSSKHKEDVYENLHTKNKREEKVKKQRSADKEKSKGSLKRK
In short: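 PLC5 cells were pre-stimulated with IL-6 at 25 ng/mL for 30 min, then treated with 10 µM compound for 24 h. Phospho-STAT3 was measured by ELISA against a DMSO control. Mean ± SD, N = 3.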

[3] = target: Tyrosine-protein phosphatase non-receptor type 6 (Homo sapiens) (UniProt P29350); assay: Induction of SHP1 activation in human PLC5 cell lysate at 10 uM after 24 hrs; type: cell-based
In short: (§1)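 PLC5 cells were treated with compound for 24 h. SHP-1 was immunoprecipitated from lysates and its phosphatase activity measured with the EnzChek tyrosine phosphatase kit. Mean ± SD, N = 3.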

[4] = target: Tyrosine-protein phosphatase non-receptor type 6 (Homo sapiens) (UniProt P29350); assay: Induction of SHP1 activation in human PLC5 cells assessed as reduction of p-STAT3 at 5 to 10 uM after 24 hrs by Western blot method; type: cell-based
In short: (§2)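 PLC5 cells were treated at 5 and 10 µM for 24 h in serum-free medium. Lysates were immunoblotted for p-STAT3 (Tyr705), STAT3, Mcl-1, cyclin D1, survivin, SOCS-1, SOCS-3 and PARP.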

[5] = target: Tyrosine-protein phosphatase non-receptor type 6 (Homo sapiens) (UniProt P29350); assay: Induction of SHP1 activation in human PLC5 cells assessed as repression of Mcl-1 expression at 5 to 10 uM after 24 hrs by Western blot method; type: cell-based; in short: as §2
[6] = target: Tyrosine-protein phosphatase non-receptor type 6 (Homo sapiens) (UniProt P29350); assay: Induction of SHP1 activation in human PLC5 cells assessed as repression of CCND1 expression at 5 to 10 uM after 24 hrs by Western blot method; type: cell-based; in short: as §2
[7] = target: Tyrosine-protein phosphatase non-receptor type 6 (Homo sapiens) (UniProt P29350); assay: Induction of SHP1 activation in human PLC5 cells assessed as repression of survivin expression at 5 to 10 uM after 24 hrs by Western blot method; type: cell-based; in short: as §2
[8] = target: Tyrosine-protein phosphatase non-receptor type 6 (Homo sapiens) (UniProt P29350); assay: Induction of SHP1 activation in human PLC5 cells assessed as effect on SOCS-1 level at 5 to 10 uM after 24 hrs by Western blot method; type: cell-based; in short: as §2
[9] = target: Tyrosine-protein phosphatase non-receptor type 6 (Homo sapiens) (UniProt P29350); assay: Induction of SHP1 activation in human PLC5 cells assessed as effect on SOCS-3 level at 5 to 10 uM after 24 hrs by Western blot method; type: cell-based; in short: as §2
[10] = target: Tyrosine-protein phosphatase non-receptor type 6 (Homo sapiens) (UniProt P29350); assay: Induction of SHP1 activation in human PLC5 cell lysate after 24 hrs; type: cell-based; in short: as §1
[11] = target: Tyrosine-protein phosphatase non-receptor type 6 (Homo sapiens) (UniProt P29350); assay: Induction of SHP1 activation in human PLC5 cells assessed as PARP cleavage at 5 to 10 uM after 24 hrs by Western blot method; type: cell-based; in short: as §2
[12] = target: Tyrosine-protein phosphatase non-receptor type 6 (Homo sapiens) (UniProt P29350); assay: Induction of SHP1 activation in human PLC5 cells at 1 to 15 uM after 24 hrs; type: cell-based; in short: as §1
[13] = Ratio of SC-1 IC50 to compound IC50 for human PLC5 cells; type: functional
PLC5 = assay: Antitumor activity against PLC5 cells xenografted in athymic NCr mouse assessed as tumor growth inhibition at 10 mg/kg, po once daily for 3 weeks; type: functional, organism-based; parameters: dose 10 mg/kg
In short: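 Male NCr athymic nude mice, 5–7 weeks old, bearing PLC5 tumors. Dosing began when tumors reached 100 mm3: 10 mg/kg p.o. once daily for three weeks. Vehicle was Cremophor EL/95% ethanol (50:50), given to controls. Read-out was tumor growth.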

Mus musculus [14] = assay: Inhibition of STAT3 phosphorylation in tumor of athymic NCr mouse xenografted with PLC5 cells at 10 mg/kg, po once daily for 3 weeks by Western blot method; type: functional, organism-based; parameters: dose 10 mg/kg
In short: (§3)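 Tumors came from PLC5 xenografts in nude mice dosed at 10 mg/kg/day p.o. for three weeks, with vehicle Cremophor EL/ethanol (50:50). Tumor extracts were assayed for p-STAT3 by western blot and for SHP-1 phosphatase activity.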

Mus musculus [15] = assay: Induction of SHP1 activity in tumor of athymic NCr mouse xenografted with PLC5 cells at 10 mg/kg, po once daily for 3 weeks; type: functional, organism-based; parameters: dose 10 mg/kg; in short: as §3

Activity [2] | Structure (SMILES) | pIC50 [1] | also measured
inactive | C[C@@H](NC(=O)Nc1ccc(Oc2ccc(C#N)cc2)cc1)c1cccc2ccccc12 | < 4.82 | 
inactive | N#Cc1ccc(Oc2cccc(NCc3cccc(OC(F)(F)F)c3)c2)cc1 | < 4.82 | 
Active | COc1ccc(CNC(=O)Nc2ccc(Oc3ccc(C#N)cc3)cc2)cc1OC | 4.91 | 
Active | O=c1[nH]c2ccc(Oc3cccc(NS(=O)(=O)c4cccc(C(F)(F)F)c4)c3)cc2[nH]1 | 4.94 | 
inactive | CNC(=O)c1cc(Oc2cccc(NCc3cccc(OC(F)(F)F)c3)c2)ccn1 | < 4.82 | Activity [3]: inactive; Activity [4]: inactive; Activity [5]: inactive; Activity [6]: inactive; Activity [7]: inactive; Activity [8]: inactive; Activity [9]: inactive
inactive | Nc1ccc(Oc2cccc(NS(=O)(=O)c3cccc(C(F)(F)F)c3)c2)cc1N | < 4.82 | 
Active | Cc1ccc(NC(=O)Nc2ccc(Cl)c(C(F)(F)F)c2)cc1Oc1ccc(C#N)cc1 | 5.35 | 
Active | O=c1[nH]c2ccc(Oc3cccc(NCc4cccc(OC(F)(F)F)c4)c3)cc2[nH]1 | 4.99 | 
Active | N#Cc1ccc(Oc2cccc(NC(=O)Nc3ccc(Cl)c(C(F)(F)F)c3)c2)cc1 [SC-43] | 6.30 | Activity [3]: Active; Activity [10]: Dose-dependent effect; Activity [4]: Active; Activity [5]: Active; Activity [6]: Active; Activity [7]: Active; Activity [11]: Active; Activity [8]: inactive; Activity [9]: inactive
Active | Nc1cc(Oc2cccc(NC(=O)Nc3ccc(Cl)c(C(F)(F)F)c3)c2)ccc1[N+](=O)[O-] | 5.92 | 
 | CNC(=O)c1cc(Oc2ccc(NC(=O)Nc3ccc(Cl)c(C(F)(F)F)c3)cc2)ccn1 |  | Activity [12]: Active
Active | N#Cc1ccc(Oc2ccc(CNC(=O)Nc3ccc(Cl)c(C(F)(F)F)c3)cc2)cc1 | 5.68 | Ratio IC50 [13]: 4; Activity [3]: Active; TGI (PLC5): Active; inhibition (Mus musculus [14]): Active; Activity (Mus musculus [15]): Active
Active | COc1ccc(CNC(=O)NCc2ccc(Oc3ccc(C#N)cc3)cc2)cc1OC | 4.98 | 
inactive | N#Cc1ccc(Oc2cccc(NS(=O)(=O)c3ccccc3)c2)cc1 | < 4.82 | 
inactive | CNC(=O)c1cc(Oc2cccc(NC(=O)c3ccccc3)c2)ccn1 | < 4.82 | 
Active | Nc1cc(Oc2cccc(NCc3cccc(OC(F)(F)F)c3)c2)ccc1[N+](=O)[O-] | 5.08 | 
Active | CNC(=O)c1cc(Oc2cccc(NS(=O)(=O)c3cccc(C(F)(F)F)c3)c2)ccn1 | 5.08 | 
inactive | CNC(=O)c1cc(Oc2cccc(NS(=O)(=O)c3ccccc3)c2)ccn1 | < 4.82 | 
inactive | CNC(=O)c1cc(Oc2cccc(NC(=O)Nc3cccc(F)c3)c2)ccn1 | < 4.82 | 
inactive | N#Cc1ccc(Oc2ccc(CNC(=O)NCc3cccc(OC(F)(F)F)c3)cc2)cc1 | < 4.82 | 
Active | Nc1cc(Oc2cccc(NS(=O)(=O)c3cccc(C(F)(F)F)c3)c2)ccc1[N+](=O)[O-] | 5.41 | 
inactive | N#Cc1ccc(Oc2cccc(NC(=O)c3ccccc3)c2)cc1 | < 4.82 | 
Active | N#Cc1ccc(Oc2cccc(NS(=O)(=O)c3cccc(C(F)(F)F)c3)c2)cc1 | 5.66 | 
Active | N#Cc1ccc(Oc2cccc(NC(=O)Nc3cccc(F)c3)c2)cc1 | 5.48 | 
inactive | Nc1ccc(Oc2cccc(NCc3cccc(OC(F)(F)F)c3)c2)cc1N | < 4.82 | 
